Source: ChEMBL document CHEMBL1141112, “Synthesis and antiinflammatory activity of coumarin derivatives” (J Med Chem, 2005)
Activity calls are given as the source filed them. The calls are words filed in the database; no cut-off is given here.

Legend:
[1] = target: T1, Seed linoleate 13S-lipoxygenase-1 (Glycine max, UniProt P08170); assay: Inhibitory concentration against soybean lipoxygenase upon incubation with sodium linoleate (0.1 mM) at RT
T1 sequence (P08170 whole entry): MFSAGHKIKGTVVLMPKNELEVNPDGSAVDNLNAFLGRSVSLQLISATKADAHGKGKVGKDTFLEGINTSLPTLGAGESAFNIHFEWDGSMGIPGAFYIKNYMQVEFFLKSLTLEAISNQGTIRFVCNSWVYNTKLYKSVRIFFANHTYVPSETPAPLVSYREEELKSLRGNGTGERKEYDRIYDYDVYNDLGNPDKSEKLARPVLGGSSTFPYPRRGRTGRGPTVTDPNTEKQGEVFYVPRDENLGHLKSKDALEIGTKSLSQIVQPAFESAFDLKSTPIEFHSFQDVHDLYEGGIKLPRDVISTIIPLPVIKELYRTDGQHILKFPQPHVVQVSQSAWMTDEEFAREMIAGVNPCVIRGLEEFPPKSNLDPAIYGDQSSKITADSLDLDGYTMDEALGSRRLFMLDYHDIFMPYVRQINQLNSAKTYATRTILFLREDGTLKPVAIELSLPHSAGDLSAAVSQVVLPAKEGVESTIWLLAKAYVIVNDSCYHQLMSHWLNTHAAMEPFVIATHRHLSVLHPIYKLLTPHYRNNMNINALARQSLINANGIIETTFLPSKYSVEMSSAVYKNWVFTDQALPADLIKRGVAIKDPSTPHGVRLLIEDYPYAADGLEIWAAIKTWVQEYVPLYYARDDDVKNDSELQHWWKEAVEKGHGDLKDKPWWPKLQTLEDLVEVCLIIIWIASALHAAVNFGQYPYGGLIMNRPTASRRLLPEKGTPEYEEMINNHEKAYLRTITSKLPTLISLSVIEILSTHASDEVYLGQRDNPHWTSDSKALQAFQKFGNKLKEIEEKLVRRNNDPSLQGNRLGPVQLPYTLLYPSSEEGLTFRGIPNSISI
Procedure, shortened: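 Soybean lipoxygenase (0.2 mL enzyme solution, 1/3 ×10^4 w/v in saline) incubated at room temperature with test compounds in ethanol and sodium linoleate 0.1 mM as substrate. Conversion to 13-hydroperoxylinoleic acid followed at 234 nm and compared with NDGA as standard inhibitor. Run at least in triplicate; SD of absorbance under 10% of mean.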

[2] = Percent heme protein dependent lipid peroxidation (1 mM) upon incubation for 10 min at 37 degree C. in pH 7.4 with arachidonic acid and H2O2; no action; assay type: functional
Procedure, shortened: (§1)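 Heme 50 μM, arachidonic acid 0.4 mM, test compound and H2O2 0.5 mM incubated together for 10 min at 37 °C in KH2PO4–KOH buffer (50 mM, pH 7.4). Tested at 0.1 and 1 mM. At least triplicate; absorbance SD under 10% of mean.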

[3] = Percent heme protein dependent lipid peroxidation (0.1 mM) upon incubation for 10 min at 37 degree C. in pH 7.4 with arachidonic acid and H2O2; no action; assay type: functional; procedure, shortened: as §1
Rattus norvegicus [4] = assay: Percent inhibition of carrageenan 2% (0.1 mL intradermal) induced paw edema at the i.p. dose of 0.01 m mol/kg in fisher 344 rats; n=5; assay type: functional
Procedure, shortened: (§2)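 Right hind paw edema in Fischer 344 rats (150–200 g) induced by intradermal 0.1 mL 2% carrageenin in water. Rats killed 3.5 h after carrageenin; injected minus uninjected paw weight compared with water-treated controls and expressed as percent inhibition. Mean of two experiments, five animals per group; Student's t-test.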

[5] = Superoxide radical scavenging activity at 1 mM upon incubation for 2 min at RT in pH 7.4 with PMS, NADH and NBT by nitroblue tetrazolium method; no action
[6] = Percent heme protein dependent lipid peroxidation at (1 mM) upon incubation for 10 min at 37 degree C. in pH 7.4 with arachidonic acid and H2O2; assay type: functional; procedure, shortened: as §1
[7] = Percent heme protein dependent lipid peroxidation at (0.1 mM) upon incubation for 10 min at 37 degree C. in pH 7.4 with arachidonic acid and H2O2; assay type: functional; procedure, shortened: as §1
[8] = Superoxide radical scavenging activity at 1 mM upon incubation for 2 min at RT in pH 7.4 with PMS, NADH and NBT by nitroblue tetrazolium method
Rattus norvegicus [9] = assay: Onset of arthritis measured as arthritic score at p.o. dose of 80 mg/kg in rats injected intradermally with Freund's adjuvant after 24 days; assay type: functional; conditions: route oral
Rattus norvegicus [10] = assay: Onset of arthritis measured as arthritic score at i.p. dose of 0.001 m mol/kg in rats injected intradermally with Freund's adjuvant after 22 days; assay type: functional
Procedure, shortened: (§3)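 Fischer 344 rats, five per group, given Freund's adjuvant (0.6 mg desiccated Mycobacterium butyricum in 0.1 mL liquid paraffin) intradermally at tail base. Compound given ip at 0.001 mmol/kg from day 0, every other day for 24 days; absolute controls got vehicle only. Score: one point per inflamed wrist/ankle plus one per involved phalangeal joint, max five per limb, every 2 days from day 14. Run in duplicate.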

Rattus norvegicus [11] = assay: Onset of arthritis measured as arthritic score at i.p. dose of 0.001 m mol/kg in rats injected intradermally with Freund's adjuvant after 24 days; assay type: functional; procedure, shortened: as §3
Rattus norvegicus [12] = assay: Percent change in body weight of (FA) adjuvant induced rats at i.p. dose of 0.001 m mol/kg after 24 days; assay type: functional
Rattus norvegicus [13] = assay: Onset of arthritis measured as arthritic score at i.p. dose of 0.001 m mol/kg in rats injected intradermally with Freund's adjuvant after 0 days; assay type: functional; procedure, shortened: as §3
Rattus norvegicus [14] = assay: Onset of arthritis measured as arthritic score at i.p. dose of 0.001 m mol/kg in rats injected intradermally with Freund's adjuvant after 2 days; assay type: functional; procedure, shortened: as §3
Rattus norvegicus [15] = assay: Onset of arthritis measured as arthritic score at i.p. dose of 0.001 m mol/kg in rats injected intradermally with Freund's adjuvant after 4 days; assay type: functional; procedure, shortened: as §3
Rattus norvegicus [16] = assay: Onset of arthritis measured as arthritic score at i.p. dose of 0.001 m mol/kg in rats injected intradermally with Freund's adjuvant after 6 days; assay type: functional; procedure, shortened: as §3
Rattus norvegicus [17] = assay: Onset of arthritis measured as arthritic score at i.p. dose of 0.001 m mol/kg in rats injected intradermally with Freund's adjuvant after 8 days; assay type: functional; procedure, shortened: as §3
Rattus norvegicus [18] = assay: Onset of arthritis measured as arthritic score at i.p. dose of 0.001 m mol/kg in rats injected intradermally with Freund's adjuvant after 10 days; assay type: functional; procedure, shortened: as §3
Rattus norvegicus [19] = assay: Onset of arthritis measured as arthritic score at i.p. dose of 0.001 m mol/kg in rats injected intradermally with Freund's adjuvant after 12 days; assay type: functional; procedure, shortened: as §3
Rattus norvegicus [20] = assay: Onset of arthritis measured as arthritic score at i.p. dose of 0.001 m mol/kg in rats injected intradermally with Freund's adjuvant after 14 days; assay type: functional; procedure, shortened: as §3
Rattus norvegicus [21] = assay: Onset of arthritis measured as arthritic score at i.p. dose of 0.001 m mol/kg in rats injected intradermally with Freund's adjuvant after 16 days; assay type: functional; procedure, shortened: as §3
Rattus norvegicus [22] = assay: Onset of arthritis measured as arthritic score at i.p. dose of 0.001 m mol/kg in rats injected intradermally with Freund's adjuvant after 18 days; assay type: functional; procedure, shortened: as §3
Rattus norvegicus [23] = assay: Onset of arthritis measured as arthritic score at i.p. dose of 0.001 m mol/kg in rats injected intradermally with Freund's adjuvant after 20 days; assay type: functional; procedure, shortened: as §3
Rattus norvegicus [24] = assay: Duration of paralysis in rats (injected i.p. with 10 mg/1 mL/g of zoxazolamine) at i.p. dose of 0.001 m mol/kg after 24 days; assay type: functional
Procedure, shortened: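 Fischer 344 rats, groups of five, given Freund's Adjuvant intradermally at tail base; compound ip 0.001 mmol/kg from day zero every other day for 24 days. On day 24, ≥12 h after last dose, zoxazolamine ip 10 mg/1 mL/g as aqueous Tween 80 suspension; paralysis duration timed. Run in duplicate.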

[25] = target: Prostaglandin G/H synthase 1 (Homo sapiens) (UniProt P23219); conditions: at 1 mM
Rattus norvegicus [26] = assay: Percent inhibition of carrageenan 2% (0.1 mL intradermal) induced paw edema at the i.p. dose of 0.01 m mol/kg in fisher 344 rats; n=5; no action; assay type: functional, organism-based; procedure, shortened: as §2
[27] = target: T1, Seed linoleate 13S-lipoxygenase-1; assay: Inhibitory concentration against soybean lipoxygenase upon incubation with sodium linoleate (0.1 mM) at RT; no action

Sequence of Prostaglandin G/H synthase 1 (Homo sapiens) (P23219 whole entry): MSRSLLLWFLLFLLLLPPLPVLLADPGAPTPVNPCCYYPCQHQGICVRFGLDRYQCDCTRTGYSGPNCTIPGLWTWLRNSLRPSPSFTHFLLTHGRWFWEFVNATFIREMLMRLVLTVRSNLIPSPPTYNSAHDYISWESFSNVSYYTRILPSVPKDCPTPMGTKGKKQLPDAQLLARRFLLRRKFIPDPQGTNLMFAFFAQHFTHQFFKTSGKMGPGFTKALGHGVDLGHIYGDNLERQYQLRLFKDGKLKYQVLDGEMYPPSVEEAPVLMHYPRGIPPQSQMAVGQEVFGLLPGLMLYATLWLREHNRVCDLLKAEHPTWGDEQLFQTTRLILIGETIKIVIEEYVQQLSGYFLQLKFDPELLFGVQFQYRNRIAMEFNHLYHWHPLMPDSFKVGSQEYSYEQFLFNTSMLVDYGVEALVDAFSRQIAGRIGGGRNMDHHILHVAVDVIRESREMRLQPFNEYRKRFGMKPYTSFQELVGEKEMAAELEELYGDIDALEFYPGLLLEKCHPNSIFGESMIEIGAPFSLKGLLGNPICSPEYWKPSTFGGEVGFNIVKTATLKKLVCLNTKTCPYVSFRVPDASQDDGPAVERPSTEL

Structure (SMILES)	IC50 [1]	Lipid peroxidation [3]	Inhibition (Rattus norvegicus [4])	Scavenging Activity [5]	Lipid peroxidation [6]	Lipid peroxidation [7]	Scavenging Activity [8]	also measured
CN1COc2ccc3ccc(=O)oc3c2C1	42 µM	No action	53.6%	–	–	–	–	Lipid peroxidation [2]: No action
O=c1ccc2ccc(O)c(CN3CCCCC3)c2o1	37 µM	No action	47.4%	No action	7.6%	–	–	–
COc1ccc2c(c1)c(CC(=O)O)c(C)n2C(=O)c1ccc(Cl)cc1 [INDOMETHACIN]	–	–	47%	–	–	–	–	–
CCCCCN(CCCCC)Cc1c(O)ccc2ccc(=O)oc12	13 µM	No action	46.2%	No action	13.7%	–	–	–
O=c1ccc2ccc(O)c(CNCCc3ccccc3)c2o1	41 µM	–	31.2%	–	5.5%	18.2%	22.2%	–
NCCCNCc1c(O)ccc2ccc(=O)oc12	> 1000 µM	No action	53.4%	–	–	–	50%	Lipid peroxidation [2]: No action
CCCCC1C(=O)N(c2ccccc2)N(c2ccccc2)C1=O [PHENYLBUTAZONE]	–	–	–	–	–	–	–	Arthritic score (Rattus norvegicus [9]): 9
CCCCCNCc1c(O)ccc2ccc(=O)oc12	59 µM	–	52.7%	No action	5.7%	8.6%	–	–
O=c1ccc2ccc(O)c(CN3CCOCC3)c2o1	> 1000 µM	–	75.7%	–	19.9%	19.5%	58.3%	Arthritic score (Rattus norvegicus [10]): 4.25; Arthritic score (Rattus norvegicus [11]): 3.5; Change of body weight (Rattus norvegicus [12]): 7%; Arthritic score (Rattus norvegicus [13]): 0; Arthritic score (Rattus norvegicus [14]): 0; Arthritic score (Rattus norvegicus [15]): 0; Arthritic score (Rattus norvegicus [16]): 0; Arthritic score (Rattus norvegicus [17]): 0; Arthritic score (Rattus norvegicus [18]): 0; Arthritic score (Rattus norvegicus [19]): 0; Arthritic score (Rattus norvegicus [20]): 1.2; Arthritic score (Rattus norvegicus [21]): 1.25; Arthritic score (Rattus norvegicus [22]): 2.5; Arthritic score (Rattus norvegicus [23]): 3.25; Paralysis (Rattus norvegicus [24]): 212 min; inhibition [25]: 32%
O=c1ccc2ccc(O)cc2o1 [UMBELLIFERONE]	43 µM	–	–	–	26.1%	14.6%	80.6%	Arthritic score (Rattus norvegicus [10]): 5.2; Arthritic score (Rattus norvegicus [11]): 4; Change of body weight (Rattus norvegicus [12]): 18.6%; Arthritic score (Rattus norvegicus [13]): 0; Arthritic score (Rattus norvegicus [14]): 0; Arthritic score (Rattus norvegicus [15]): 0; Arthritic score (Rattus norvegicus [16]): 0; Arthritic score (Rattus norvegicus [17]): 0; Arthritic score (Rattus norvegicus [18]): 0; Arthritic score (Rattus norvegicus [19]): 0; Arthritic score (Rattus norvegicus [20]): 1.2; Arthritic score (Rattus norvegicus [21]): 1.2; Arthritic score (Rattus norvegicus [22]): 1.8; Arthritic score (Rattus norvegicus [23]): 2.6; Paralysis (Rattus norvegicus [24]): 232.5 min; inhibition (Rattus norvegicus [26]): No Action
O=c1ccc2ccc(O)c(CN3CCNCC3)c2o1	100 µM	–	77.7%	No action	21.9%	19.5%	–	Arthritic score (Rattus norvegicus [10]): 4.8; Arthritic score (Rattus norvegicus [11]): 5.8; Change of body weight (Rattus norvegicus [12]): 18.4%; Arthritic score (Rattus norvegicus [13]): 0; Arthritic score (Rattus norvegicus [14]): 0; Arthritic score (Rattus norvegicus [15]): 0; Arthritic score (Rattus norvegicus [16]): 0; Arthritic score (Rattus norvegicus [17]): 0; Arthritic score (Rattus norvegicus [18]): 0; Arthritic score (Rattus norvegicus [19]): 0; Arthritic score (Rattus norvegicus [20]): 1.2; Arthritic score (Rattus norvegicus [21]): 0; Arthritic score (Rattus norvegicus [22]): 3.2; Arthritic score (Rattus norvegicus [23]): 3; Paralysis (Rattus norvegicus [24]): 292 min; inhibition [25]: 11%
CC(C)CNCc1c(O)ccc2ccc(=O)oc12	47 µM	No action	55.4%	–	–	–	33.3%	Lipid peroxidation [2]: No action
O=c1ccc2ccc(O)c(CNCc3ccccc3)c2o1	44 µM	–	47.5%	No action	35.6%	19.5%	–	–
O=c1ccc2ccccc2o1 [COUMARIN]	–	–	30.2%	–	19.2%	9.1%	88.9%	–
CCNCc1c(O)ccc2ccc(=O)oc12	52 µM	No action	53.6%	No action	5.5%	–	–	–
CC(=O)CC(c1ccccc1)c1c(O)c2ccccc2oc1=O (stereo not drawn) [WARFARIN]	–	No action	41%	–	–	–	25%	IC50 [27]: No Action; Lipid peroxidation [2]: No action
CC(Cc1ccc(O)c(O)c1)C(C)Cc1ccc(O)c(O)c1 (stereo not drawn)	–	–	–	inactive	26.1%	inactive	–	–
O=C(O)/C=C/c1ccc(O)c(O)c1	–	inactive	–	–	5.5%	–	86.1%	–
NCCNCc1c(O)ccc2ccc(=O)oc12	> 1000 µM	No action	56%	No action	22.1%	–	–	–
